Sampled rows, rich in hits. Any-hit rate of the full collection: about 6.8%.
PHOSPHO1 block: inhibitors of human PHOSPHO1 phosphatase; Q8TCT1; recombinant PHOSPHO1, absorbance phosphatase assay; inhibition, % at 13.3 µM; 290,000 compounds, 1.1% hits; AID 1565; in the data active = inhibition above about 60%
Target sequence (Q8TCT1 whole entry, looked up): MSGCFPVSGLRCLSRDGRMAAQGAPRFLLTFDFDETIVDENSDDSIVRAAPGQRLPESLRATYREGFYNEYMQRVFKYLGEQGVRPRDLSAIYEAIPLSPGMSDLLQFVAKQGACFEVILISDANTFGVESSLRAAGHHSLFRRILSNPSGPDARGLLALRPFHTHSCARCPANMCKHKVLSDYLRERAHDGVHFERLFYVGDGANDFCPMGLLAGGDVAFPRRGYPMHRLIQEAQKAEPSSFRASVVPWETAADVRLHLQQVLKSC
HSF1 inh: HSF1 inhibition | 300,000 compounds, 0.77% hits | AID 2098 | activity change, negative = inhibition, % at 7.5 µM (by protocol) | NIH3T3-HGL HSE-luciferase, MG132-induced, luminescence 8 h; hits give low values;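 active = more than half of replicate wells show activity change below -50%, luminescence cut by over half; inconclusive = some wells, but at most half, below -50%; inactive = no replicate well below -50%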;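 also: luciferase reports HSF-1 transcriptional activity via heat shock element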
ALR inh: human ALR oxidase inhibition via reduced H2O2. inhibition, % (concentration not given with the values). purified ALR, DTT oxidation, H2O2 HRP-luminol luminescence. P55789. 290,000 compounds, 3.8% hits. AID 485317;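 active = mean replicate inhibition above about 79%, with every replicate also reaching it, limit read from the data; inconclusive = only one of the two criteria met; inactive = mean below limit and not every replicate reaching it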
Target sequence (P55789 whole entry, looked up): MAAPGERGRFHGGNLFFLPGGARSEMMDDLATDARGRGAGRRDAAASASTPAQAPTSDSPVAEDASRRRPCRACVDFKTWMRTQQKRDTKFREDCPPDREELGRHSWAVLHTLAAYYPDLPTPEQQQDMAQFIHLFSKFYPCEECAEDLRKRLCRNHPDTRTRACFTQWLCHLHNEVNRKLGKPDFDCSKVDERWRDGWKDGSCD
HCV core dimer: blocks dimerization of HCV core protein. TR-FRET GST/Flag-core106 dimerization, 1536-well. AID 1899. 300,000 compounds, 0.33% hits. inhibition, % at 5 µM;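 active = inhibition above the mean of all tested compounds plus 3 SD, set per screening campaign, cut at about 45% in these data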
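Material: Tagged HCV core106 pair (GST and Flag) | Amount: GST-core106 13.5 nM, Flag-core106 17 nM | Medium: KF-containing HEPES buffer, pH 7.45, DTT, CHAPS, BSA | Reagent: Eu donor and XL665 acceptor anti-tag antibodies | Schedule: 4 h at 22.5 °C | Technique: Time-resolved FRET, ex 340 nm, em 617 and 671 nm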
AI-2 QS modul: modulates the Vibrio harveyi AI-2 quorum sensing system; Vibrio harveyi JMH597 AI-2 luminescence/OD600 ratio, 9 h; hits give low values; strain lacks LuxN and CqsS sensors; 0 = neutral-control median; 300,000 compounds, 0.4% hits; activity change, % at 7.5 µM; AID 2094; in the data active = activity change below about -75%, passing the limit was not always enough; inconclusive = no clear call, values can overlap the other calls;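 also: luminescence divided by OD600 gain over 9 h not by final OD600 alone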
HSF1 activator: increases HSF-1 driven luciferase reporter signal | NIH3T3-HGL HSF-1 luciferase reporter, MG132, 8 h; 100% = twice DMSO control signal | 300,000 compounds, 1.7% hits | AID 504408 | activation, % at 9 µM;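 active = mean replicate activation of at least 50% with a set share of replicates each reaching 50%; inconclusive = only one of those two conditions met; inactive = mean below 50% and too few replicates reaching it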
Numbers stand for hits; . = inactive; ? = inconclusive; / = no result shown.

SMILES | PHOSPHO1 block | HSF1 inh | ALR inh | HCV core dimer | AI-2 QS modul | HSF1 activator
COc1cc(OC)c(NC(C)C(=O)N2CCCC2)cc1Cl (stereo not drawn) | . | . | 79 | . | . | .
CN(C)c1ccc(CNc2ccc3c(c2)ncn3C)cc1 | . | . | 99 | . | . | .
c1ccc2oc(SCc3cn4ccsc4n3)nc2c1 | . | . | . | . | . | ?
CC1(C(=O)N2CCN(c3ccccc3)CC2)CC1(Cl)Cl (stereo not drawn) | . | . | 96 | . | . | .
Cc1ccc(N2C(=O)C3C4C=CC(CNC(=S)Nc5ccc(F)cc5)(O4)C3C2=O)cc1 (stereo not drawn) | . | . | . | . | . | .
CNS(=O)(=O)c1cccc(C(=O)OCC(=O)c2ccc3[nH]c(=O)[nH]c3c2)c1 | / | / | . | / | / | /
Cc1cccc(NC(=O)COC(=O)c2cccc3c2C(=O)c2ccccc2C3=O)c1C | . | . | / | . | . | .
O=C(NN=Cc1cc(Br)c(O)c(Br)c1)c1ccccc1NS(=O)(=O)c1cccs1 | / | / | 89 | / | / | /
C=CCn1c(C(C)NC(=O)c2ccccc2)n[nH]c1=S (stereo not drawn) | 80.1 | . | . | . | . | .
CCOc1ccccc1-c1noc(CCCC(=O)NC2CCCCC2)n1 | . | . | . | . | . | 64
Cc1nn(CCC(=O)NNC(=S)Nc2ccc([N+](=O)[O-])cc2)c(C)c1[N+](=O)[O-] | . | . | . | . | . | .
S=c1[nH]nc(Cc2ccc(Br)cc2)n1/N=C/c1ccc(Cl)cc1 | . | . | . | . | . | .
COc1ccccc1NC(=O)CN(c1ccc(C23CC4CC(CC(C4)C2)C3)cc1)S(C)(=O)=O | . | . | . | . | . | .
Cc1[nH]c2ccccc2c1C(O)CN1CCC2(CC1)OCCO2 (stereo not drawn) | . | . | . | . | . | .
Cc1cccc(N2CCN(C(=O)c3c(-c4ccccc4Cl)noc3C)CC2)c1C | . | . | . | . | . | .
O=C(CSCc1cccc(F)c1)N1CCN(c2ccccc2)CC1 | . | . | 98 | . | . | .
COc1ccc(N(C)S(=O)(=O)c2cccc(C(=O)Nc3nc(C)cs3)c2)cc1 | / | / | 97 | / | / | /
CCN(CC)c1ccc(CC(=O)NC(C)Cc2ccccc2)cc1 (stereo not drawn) | . | . | 100 | . | . | .
CCn1c(-c2ccccc2O)n[nH]c1=S | 65 | . | 92 | . | . | .
CCOC(=O)c1cc(S(=O)(=O)Nc2ccc(F)cc2F)cn1C | . | . | . | . | . | .
COc1ccc(Nc2ccc(Cl)cc2)c(C(=O)O)c1 | . | . | 99.3 | . | . | .
CCN(CC)C(=O)CN(Cc1ccccc1)S(=O)(=O)c1ccc(F)cc1 | . | . | . | . | . | .
Cc1cc(/C=C2\C(=O)NN(c3ccccc3)C2=O)c(C)n1-c1ccccc1O | . | . | . | . | . | .
COc1ccc(CNC(=O)C2CCN(C(=O)[C@@H]3Cc4ccccc4CN3)CC2)cc1 | . | . | . | . | . | .
COc1cc(C#Cc2ccc3cc(C(C)(C)O)oc(=O)c3c2)cc(OC)c1 | / | / | . | / | / | /
SMILES | PHOSPHO1 block | HSF1 inh | ALR inh | HCV core dimer | AI-2 QS modul | HSF1 activator
CC(C)c1nnc(SCC(=O)N2CCN(C(=O)c3ccco3)CC2)n1N | . | . | . | . | . | .
CC(=O)c1ccc(NC(=S)NCCc2ccc(S(N)(=O)=O)cc2)cc1 | . | . | . | . | . | .
CN(C)/C=C1/C=C(c2ccccc2)OC1=O | . | . | 99 | . | . | .
COC(=O)/C(=N/Nc1cccc(C)c1)N1CCCc2ccccc21 | . | . | 98.9 | . | . | .
Cc1ccc(C(=O)NCCCNC(=O)c2ccco2)cc1C | . | . | . | . | . | .
COc1ccc(N=Cc2c(O)ccc3ccccc23)cc1 | . | -58.4 | . | . | . | .
Cn1ncc(N=Cc2ccccc2[N+](=O)[O-])c1C(N)=O | . | . | . | . | . | .
CCC(NC(=O)C1CCCC1)c1ccccc1 (stereo not drawn) | / | . | . | . | . | .
C=CCc1c(C)nc(C)nc1N/N=C/c1ccc(N(C)C)cc1 | . | . | 99 | . | . | .
CCCCN(CC)CCNC(=O)CN1C(=O)COc2ccc(S(=O)(=O)N3CCCC3)cc21 | . | . | . | . | . | .
COc1ccc(-c2cc3ccc(OCC(C)=O)cc3oc2=O)cc1 | . | . | . | . | . | 62
CC(=O)c1ccc(S(=O)(=O)Nc2cccc(S(=O)(=O)NC3=NCCC3)c2)cc1 | . | . | 100 | . | . | .
COc1ccc2nc(Nc3ccc4c(c3)OCO4)sc2c1 | . | . | / | . | . | .
O=C(Nc1ccccc1)Nc1ccccc1C(=O)NCCCN1CCOCC1 | . | . | . | . | . | .
COc1cccc(/C=C2\SC(=S)N(NS(=O)(=O)c3ccccc3)C2=O)c1OC | . | . | 97.5 | . | . | .
C=CCn1c(CSc2nnc(-c3ccccc3)n2C)n[nH]c1=S | . | . | 83 | . | . | .
N#CCOC(=O)c1cc(S(=O)(=O)N2CCCCC2)ccc1N1CCOCC1 | / | / | . | / | / | /
CC1CN(C(=O)c2ccccc2OCc2ccc(Cl)cc2Cl)CC(C)O1 (stereo not drawn) | / | / | . | / | / | /
COc1cc(/C=C(/C#N)c2ccccc2)ccc1Oc1ccc([N+](=O)[O-])cn1 | . | . | . | . | . | .
COCCn1c(-c2ccco2)nc2nc3ccccc3nc21 | . | . | / | . | . | .
C=C(C)Cn1c(-c2cccc([N+](=O)[O-])c2)n[nH]c1=S | . | . | . | . | . | .
O=C(CSc1ccccc1)Nc1ccc(-c2nc3ccccc3[nH]2)cc1 | . | . | . | . | . | .
Cc1ccc(C(C(=O)NC(C)(C)C)N(Cc2cccnc2)C(=O)C(=O)NC2CCCCC2)o1 (stereo not drawn) | . | . | . | . | . | .
Cc1ccn2cc(CSc3ccccc3)nc2c1 | . | . | . | . | . | 53
O=C1CC(Sc2nnc(-c3ccccc3)o2)C(=O)N1c1ccccc1 (stereo not drawn) | . | ? | / | . | . | .
SMILES | PHOSPHO1 block | HSF1 inh | ALR inh | HCV core dimer | AI-2 QS modul | HSF1 activator
CC1(C)Cc2c(cnn2-c2ccccc2)C(NC(=O)CCN2CCCCO2)C1 (stereo not drawn) | . | . | . | . | . | .
Cc1ccc(S(=O)(=O)N2CCOCC(=O)NCCOCCNC(=O)COCC2)cc1 | . | . | / | / | . | .
C/C(N)=C(/C#N)C(=O)CSc1nnc(Nc2cccc(C)c2)s1 | . | . | / | . | . | 56
Cc1ccc(C2=NN(C(=O)c3cccs3)C(c3ccccc3O)C2)cc1 (stereo not drawn) | . | . | . | . | . | 80
C=CCc1c(C)nc(SC)nc1Nc1ccc(C(=O)O)cc1 | . | . | . | . | . | .
NC(=O)N/N=C/c1ccccc1OCC(=O)NCc1ccccc1 | . | . | . | . | . | .
CCOC(=O)N1CCC(NC(=O)CS(=O)Cc2nc(-c3ccc(OC)c(OC)c3)oc2C)CC1 (stereo not drawn) | . | . | 100 | . | . | .

Assay outcomes as filed in PubChem BioAssay.
